Laboratory results from ChEMBL document CHEMBL2380254, “Optimization of tocotrienols as antiproliferative and antimigratory leads” (Eur J Med Chem, 2013).

Tests used:
HCT-116 = assay: Growth inhibition of human HCT116 cells assessed as cell growth at 10 uM after 48 hrs by sulforhodamine B assay; assay type: functional; conditions: HCT-116, 48 h, read-out: Activity
Procedure, shortened: (§1)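 NCI-60 single-dose screen at 10 µM: cells in RPMI 1640 with 5% FBS, preincubated 24 h, then exposed 48 h at 37 °C. TCA fixation (16% final for suspension cells), SRB staining, absorbance 515 nm. Percent growth relative to time-zero and untreated control plates; negative values indicate cell kill.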

CAKI-1 = assay: Growth inhibition of human CAKI-1 cells assessed as cell growth at 10 uM after 48 hrs by sulforhodamine B assay; assay type: functional; conditions: CAKI-1, 48 h, read-out: Activity; procedure, shortened: as §1
SK-MEL-5 = assay: Growth inhibition of human SK-MEL-5 cells assessed as cell growth at 10 uM after 48 hrs by sulforhodamine B assay; assay type: functional; conditions: SK-MEL-5, 48 h, read-out: Activity
Procedure, shortened: (§2)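 Single-dose NCI-60 screen: adherent cells in RPMI 1640 with 5% FBS were exposed to 10 µM for 48 h at 37 °C after a 24 h preincubation. They were fixed in situ with cold TCA (10% final), stained with 0.4% SRB in 1% acetic acid, solubilized in 10 mM Tris base, and read at 515 nm. Percent growth was taken relative to time-zero and control plates.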

SNB-75 = assay: Growth inhibition of human SNB75 cells assessed as cell growth at 10 uM after 48 hrs by sulforhodamine B assay; assay type: functional; conditions: SNB-75, 48 h, read-out: Activity
Procedure, shortened: (§3)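 Single-dose NCI-60 test at 10 µM. Cells were grown in RPMI 1640 with 5% FBS and 2 mM L-glutamine, preincubated 24 h, with T0 plates TCA-fixed. Exposure was 48 h at 37 °C, 5% CO2. Cells were fixed with cold TCA (final 10%, 4 °C, 60 min), stained with SRB and read at 515 nm. Percent growth was taken relative to T0 and untreated control; negative values denote cell kill.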

[1] = Antiproliferative activity against mouse +SA cells by MTT assay; assay type: functional, cell-based; conditions: +SA cell
Procedure, shortened: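 Mouse +SA mammary epithelial cells in serum-free DMEM/F12 with BSA, transferrin, insulin and EGF. Compounds from DMSO stock conjugated to BSA (overnight, 37 °C); 0–40 µM, final DMSO <0.1%. MTT 0.42 mg/mL for 4 h at 37 °C, isopropanol solubilization, OD 570 nm. Cell number from a standard curve; IC50 by non-linear regression.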

UO-31 = assay: Growth inhibition of human UO31 cells assessed as cell growth at 10 uM after 48 hrs by sulforhodamine B assay; assay type: functional; conditions: UO-31, 48 h, read-out: Activity; procedure, shortened: as §3
OVCAR-8 = assay: Growth inhibition of human OVCAR8 cells assessed as cell growth at 10 uM after 48 hrs by sulforhodamine B assay; assay type: functional; conditions: OVCAR-8, 48 h, read-out: Activity; procedure, shortened: as §2
A498 = assay: Growth inhibition of human A498 cells assessed as cell growth at 10 uM after 48 hrs by sulforhodamine B assay; assay type: functional; conditions: A498, 48 h, read-out: Activity; procedure, shortened: as §1
HOP-92 = assay: Growth inhibition of human HOP92 cells assessed as cell growth at 10 uM after 48 hrs by sulforhodamine B assay; assay type: functional; conditions: HOP-92, 48 h, read-out: Activity; procedure, shortened: as §1
TK-10 = assay: Growth inhibition of human TK10 cells assessed as cell growth at 10 uM after 48 hrs by sulforhodamine B assay; assay type: functional; conditions: TK-10, 48 h, read-out: Activity; procedure, shortened: as §3
SF-539 = assay: Growth inhibition of human SF539 cells assessed as cell growth at 10 uM after 48 hrs by sulforhodamine B assay; assay type: functional; conditions: SF-539, 48 h, read-out: Activity; procedure, shortened: as §2
MOLT-4 = assay: Growth inhibition of human MOLT4 cells assessed as cell growth at 10 uM after 48 hrs by sulforhodamine B assay; assay type: functional; conditions: MOLT-4, 48 h, read-out: Activity
Procedure, shortened: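 Single 10 µM dose applied to suspension cells in RPMI 1640 with 5% FBS and 2 mM L-glutamine for 48 h at 37 °C. Settled cells were fixed with 80% TCA (16% final), stained with SRB, and read at 515 nm. Percent growth was calculated against time-zero and untreated control optical densities.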

NCI-H522 = assay: Growth inhibition of human NCI-H522 cells assessed as cell growth at 10 uM after 48 hrs by sulforhodamine B assay; assay type: functional; conditions: NCI-H522, 48 h, read-out: Activity; procedure, shortened: as §2
K562 = assay: Growth inhibition of human K562 cells assessed as cell growth at 10 uM after 48 hrs by sulforhodamine B assay; assay type: functional; conditions: K562, 48 h, read-out: Activity; procedure, shortened: as §1

In the case of `CC(C)=CCC/C(C)=C/CC/C(C)=C/CC[C@]1(C)CCc2c(CNCCc3ccc(O)cc3)c(O)c(C)c(C)c2O1`, the growth at 10 µM (HCT-116) is reported as 61.4%, the growth at 10 µM (CAKI-1) is reported as 86.1% and the growth at 10 µM (SK-MEL-5) is reported as 111%. It also gave a growth at 10 µM (SNB-75) of 68.1%, an IC50 [1] of 2.3 µM and a growth at 10 µM (UO-31) of 70.8%. It also gave a growth at 10 µM (OVCAR-8) of 84.8%, a growth at 10 µM (A498) of 104% and a growth at 10 µM (HOP-92) of 94.6%. The growth at 10 µM (TK-10) was 113%, the growth at 10 µM (SF-539) was 113% and the growth at 10 µM (MOLT-4) was 54.6%. It also gave a growth at 10 µM (NCI-H522) of 105% and a growth at 10 µM (K562) of 63%.

`CC(C)=CCC/C(C)=C/CC/C(C)=C/CC[C@]1(C)CCc2c3c(c(C)c(C)c2O1)OCN(CCc1ccc(O)cc1)C3` gave a growth at 10 µM (HCT-116) of 37.7%, a growth at 10 µM (CAKI-1) of 84.2% and a growth at 10 µM (SK-MEL-5) of 115%. The growth at 10 µM (SNB-75) was 69.2%, the IC50 [1] was 1.5 µM and the growth at 10 µM (UO-31) was 71.9%. It also gave a growth at 10 µM (OVCAR-8) of 42.1%, a growth at 10 µM (A498) of 90.2% and a growth at 10 µM (HOP-92) of 87.9%. The growth at 10 µM (TK-10) was 106%, the growth at 10 µM (SF-539) was 104% and the growth at 10 µM (MOLT-4) was 40.4%. For the same compound, the growth at 10 µM (NCI-H522) was 90% and the growth at 10 µM (K562) was 54.9%.

For `CC(C)=CCC/C(C)=C/CC/C(C)=C/CC[C@]1(C)CCc2c3c(c(C)c(C)c2O1)OCN(CCCCCCCCCCO)C3`, the growth at 10 µM (HCT-116) was 78.4%, the growth at 10 µM (CAKI-1) was 78.9% and the growth at 10 µM (SK-MEL-5) was 95.6%. It also gave a growth at 10 µM (SNB-75) of 91.4%, an IC50 [1] of 4.4 µM and a growth at 10 µM (UO-31) of 71.7%. It also gave a growth at 10 µM (OVCAR-8) of 89.7%, a growth at 10 µM (HOP-92) of 93.7% and a growth at 10 µM (TK-10) of 99.4%. For the same compound, the growth at 10 µM (SF-539) was 97.6%, the growth at 10 µM (MOLT-4) was 79.5% and the growth at 10 µM (K562) was 77.6%.

`CC(C)=CCC/C(C)=C/CC/C(C)=C/CC[C@]1(C)CCc2c3c(cc(C)c2O1)OCN(CCCCCCCCCCCCO)C3` showed a growth at 10 µM (HCT-116) of 51.6%, a growth at 10 µM (CAKI-1) of 78.3% and a growth at 10 µM (SK-MEL-5) of 58.1%. It also gave a growth at 10 µM (SNB-75) of 97.7%, an IC50 [1] of 2 µM and a growth at 10 µM (UO-31) of 51.7%. The growth at 10 µM (OVCAR-8) was 11.7%, the growth at 10 µM (TK-10) was 58.4% and the growth at 10 µM (SF-539) was 102%. It also gave a growth at 10 µM (MOLT-4) of 48.5%, a growth at 10 µM (NCI-H522) of 36.7% and a growth at 10 µM (K562) of 47.4%.

With `CC(C)=CCC/C(C)=C/CC/C(C)=C/CC[C@]1(C)CCc2c3c(c(C)c(C)c2O1)OCN(CCCCCCCCCCCCO)C3` the growth at 10 µM (HCT-116) was 102%, the growth at 10 µM (CAKI-1) was 96.2% and the growth at 10 µM (SK-MEL-5) was 92.8%. For the same compound, the growth at 10 µM (SNB-75) was 94.6%, the IC50 [1] was > 5 µM and the growth at 10 µM (UO-31) was 77.7%. It also gave a growth at 10 µM (OVCAR-8) of 100%, a growth at 10 µM (HOP-92) of 107% and a growth at 10 µM (TK-10) of 108%. For the same compound, the growth at 10 µM (SF-539) was 111%, the growth at 10 µM (MOLT-4) was 90.5% and the growth at 10 µM (NCI-H522) was 69.5%. For the same compound, the growth at 10 µM (K562) was 80.5%.

For `CC(C)=CCC/C(C)=C/CC/C(C)=C/CC[C@]1(C)CCc2cc(O)c(C)c(C)c2O1` [GAMMA-TOCOTRIENOL], the growth at 10 µM (HCT-116) was 109%, the growth at 10 µM (CAKI-1) was 89.5% and the growth at 10 µM (SK-MEL-5) was 99.1%. For the same compound, the growth at 10 µM (SNB-75) was 84.3%, the growth at 10 µM (UO-31) was 64.1% and the growth at 10 µM (OVCAR-8) was 112%. For the same compound, the growth at 10 µM (HOP-92) was 92%, the growth at 10 µM (TK-10) was 122% and the growth at 10 µM (SF-539) was 101%. It also gave a growth at 10 µM (MOLT-4) of 84.3%, a growth at 10 µM (NCI-H522) of 68.8% and a growth at 10 µM (K562) of 85%.
